Measured values reported in publication PMC4931879 (The Journal of Pharmacology and Experimental Therapeutics, 2016).

Tests used:
[1] = tested on: Aβx-42 in H4-APPsw cell cultures; assay: Automated multiplex HTRF assay, Aβx-42 in H4-APPsw cell cultures; type: cell-based
Procedure, shortened: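 H4-APPsw cultures treated overnight, 1 pM to 50 μM. Aβx-42 and Aβ1-x were read together in an automated HTRF multiplex; the Aβx-42 detection pairing includes monoclonal 4G8. Concentrations came from synthetic-peptide calibration curves (quadratic fit). Seven independent assays; IC50 for Aβx-42 and maximum percent inhibition for Aβ1-x, given with standard deviations.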

[2] = tested on: Aβ1-42, Aβ1-40, Aβ1-38 and Aβ1-37 in H4-APPsw cell cultures; type: cell-based; conditions: overnight
Procedure, shortened: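 H4-APPsw cultures incubated overnight with test compound at 0.46 to 333 nM, with 0.1% DMSO vehicle and a γ-secretase inhibitor reference at 1 μM. Aβ1-42, Aβ1-40, Aβ1-38 and Aβ1-37 were measured by Meso Scale 4-plex immunoassay. Concentrations came from on-plate synthetic-peptide calibration curves (quadratic fit), in pM corrected for dilution. Two replicate wells, standard error shown.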

[3] = tested on: Aβ1-x in H4-APPsw cell cultures; assay: Automated multiplex HTRF assay, Aβ1-x in H4-APPsw cell cultures; type: cell-based; conditions: read-out: Aβ1-x maximum inhibition, H4-APPsw cell cultures, overnight, at 50 μM; ± standard deviation
[4] = tested on: Aβ1-42 in H4-APPsw cell cultures; assay: Aβ1-42 immunoassay; type: cell-based; conditions: read-out: Aβ1-42 IC50
Procedure, shortened: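 Overnight exposure of H4-APPsw cultures, 10 pM to 10 μM. Aβ1-42 and Aβ1-40 were measured in parallel from the same cultures by automated HTRF immunoassays. Concentrations came from synthetic-peptide calibration curves (quadratic fit). Three independent assays; IC50 given with standard deviation.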

[5] = tested on: Aβ peptides in H4-APPsw cell cultures; type: cell-based; conditions: overnight, 100 nM
Procedure, shortened: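 H4-APPsw cultures incubated overnight with 0.1% DMSO or test compound at 100 nM. Aβ peptides were immunoprecipitated and analysed by MALDI mass spectrometry. Peaks were assigned by expected mass, referenced to an equimolar mix of synthetic peptides including [14N]Aβ1-40.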

Notch1 = assay: Cell-based transcriptional reporter assay, Notch1; conditions: read-out: Notch1 IC50
Notch3 = assay: Cell-based transcriptional reporter assay, Notch3; conditions: read-out: Notch3 IC50
brain Aβ peptides = assay: Brain Aβ peptides in rats after single intravenous doses; type: in vivo, Sprague-Dawley rats; conditions: rat
Procedure, shortened: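 Female Sprague-Dawley rats, 10–12 weeks old, fasted from 16 h before to 4 h after dosing. Given IV 1, 5 or 10 mg/kg or vehicle (PEG400/ethanol/Solutol HS 15, 93:5:2 w/w/w; 1.5 ml/kg) in randomized order. n = 4 per time point, killed by CO2 at 10 min, 30 min, and 1, 3, 7, 12 and 24 h. Brain without cerebellum frozen in liquid nitrogen. Aβ1-42/40/38/37 measured by singleplex ELISAs; Aβ1-x by 4G8/252Q6-HRP ELISA; compared with vehicle.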

[6] = Plasma exposure in rats after single intravenous doses; type: in vivo, Sprague-Dawley rats; conditions: rat, intravenous 1, 5, 10 mg/kg
Procedure, shortened: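 Same IV rat study: fasted females, 1, 5 or 10 mg/kg in PEG400/ethanol/Solutol, n = 4 per time point from 10 min to 24 h. Blood taken by cardiac puncture into EDTA for plasma. Plasma deproteinized and extracted with acetonitrile, then analysed by UPLC-MS/MS (C18 column at 60°C); quantitation range 10–5000 nM.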

[7] = Distribution into rat brain after oral administration; type: in vivo, rats; conditions: 10 mg/kg oral
Procedure, shortened: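 Rats dosed orally at 10 mg/kg in PEG400/Solutol/TPGS (90:5:5 w/w/w). n = 3 per time point, sampled at 1, 4, 8 and 24 h. Jugular blood collected into EDTA and centrifuged at 4°C (1500–2000 × g). Brain blotted, weighed and homogenized in 4 volumes of PBS; cerebellum analysed. Samples stored at −20°C, then LC-MS/MS. Brain-to-plasma ratios per time point and brain/plasma AUC ratio.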

[8] = tested on: amyloid-β precursor protein C-terminal fragment; assay: APP C-terminal fragment accumulation in rat brain; type: in vivo, rats; conditions: 30 mg/kg oral, 8 or 12 hours
CSF Aβ peptides [9] = assay: CSF Aβ peptides in dogs after single oral doses; type: in vivo, beagle dogs; conditions: dog
Procedure, shortened: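 Male beagles, about 1 year old, 8–11 kg, with indwelling lumbar catheters; CSF sampled while conscious and lightly restrained. Fasted 16 h before dosing, fed 4 h after. Four dogs in a randomized crossover with 1-week washout: oral 2, 5 or 30 mg/kg or vehicle. CSF taken predose and up to 72 h, spun at 1330 × g for 10 min at 4°C. Aβ1-42/40/38/37 measured by Meso Scale 4-plex; the four were also summed.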

CSF Aβ peptides [10] = assay: CSF Aβ peptides in healthy human subjects after a single 900-mg oral dose; type: in vivo
Procedure, shortened: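 Placebo-controlled, double-blind single-dose panel of 15 healthy young men and women of non-child-bearing potential. Single 900-mg oral dose or placebo, given fasted. CSF collected via indwelling lumbar catheter at −1, 0, 2, 4, 6, 8, 12, 15, 18 and 24 h. Aβ1-42/40/38 measured by Meso Scale 3-plex; Aβ1-37 by 26D6/Aβ1-37-selective polyclonal ELISA; Aβ1-x by 4G8/26D6-HRP ELISA.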

Aβ1-42 = assay: PK/PD across species: Aβ1-42 trough versus plasma exposure; type: in vivo; conditions: nonlinear fit of the entire data set: rat, dog, monkey, human
Procedure, shortened: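 CSF Aβ1-42 trough (lowest level after dosing) plotted against plasma AUC and Cmax. Values were per individual human subject and per dose in individual dogs and monkeys. Rats used group means, with troughs for both brain and CSF, drawn from the IV study plus two further time courses. A nonlinear fit of the pooled data gave the exposure at 50% inhibition.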

[11] = 14-day daily oral dose safety assessment in rats; type: in vivo; conditions: for AUC at 14 days: rat, in vivo, po, 100 mg/kg
Procedure, shortened: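 Safety study in male and female rats given daily oral doses of 10, 30 or 100 mg/kg for 14 days; plasma AUC determined on day 14.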

CSF Aβ peptides [12] = assay: CSF Aβ peptides in monkeys after single intravenous doses; type: in vivo, cynomolgus monkeys; conditions: monkey
[13] = Plasma exposure in monkeys after single intravenous doses; type: in vivo, cynomolgus monkeys; conditions: monkey, intravenous 5 or 15 mg/kg
Procedure, shortened: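 Crossover in four lumbar-catheterized male cynomolgus monkeys given IV 5 or 15 mg/kg or vehicle. Blood drawn at 1, 2, 3, 4, 5 and 30 min and at 1, 2, 4, 7, 10, 24 and 48 h. Samples kept on ice and centrifuged at 2880 × g for 10 min; plasma kept for compound levels.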

[14] = tested on: Aβ1-42 levels in cerebrospinal fluid; conditions: clinical trials, even at high doses; ref Galasko et al., 2007; cited from earlier work
[15] = single intravenous dose 1, 5 or 10 mg/kg
[16] = 30 mg/kg oral, 24 hours after dose
[17] = intravenous, 12–24 hours after the 30-mg/kg dose (so in the source)

**Q.** For `C[C@H](c1ccc(F)cc1CCCC(=O)O)N(c1cc(F)ccc1F)S(=O)(=O)c1ccc(Cl)cc1` [BMS-299897, (R)-4-(2-(1-((4-chloro-N-(2,5-difluorophenyl)phenyl)sulfonamido)ethyl)-5-fluorophenyl)butanoic acid, reference compound], which “Reduction of Aβx-42 versus Aβ1-x in the multiplex assays (relative potency)” value ([1]; H4-APPsw cell cultures, overnight, 1 pM to 50 μM) is on record?
**A.** approximately equal potency

**Q.** And the “Effect on production of Aβ1-42, Aβ1-40, Aβ1-38 and Aβ1-37” value ([2]; 1 μM)?
**A.** inhibited production of all four Aβ peptides

**Q.** Which results are given for `CNc1nc(Nc2ccc(-n3cnc(C)n3)c(OC)c2)nc2c1CC[C@H]2c1ccc(F)cc1` [BMS-932481, (S)-7-(4-fluorophenyl)-N2-(3-methoxy-4-(3-methyl-1H-1,2,4-triazol-1-yl)phenyl)-N4-methyl-6,7-dihydro-5H-cyclopenta[d]pyrimidine-2,4-diamine]?
**A.** IC50 ([1]; read-out: Aβx-42 IC50): 5.5 nM; inhibition at 50 µM [3]: ≤ 30%; IC50 [4]: 6.6 nM; Effect on the overall level of Aβ ([2]; 0.46 to 333 nM): little if any effect; Aβ1-42 and Aβ1-40 detected by IP-MALDI mass spectroscopy [5]: no Aβ1-42 or Aβ1-40 was detected; IC50 (Notch1): ~1000 nM; IC50 (Notch3): ~1000 nM; Sum of brain Aβ1-42, Aβ1-40, Aβ1-38 and Aβ1-37 concentrations, change (brain Aβ peptides; intravenous 1, 5 or 10 mg/kg): no significant changes; Brain Aβ1-x change (brain Aβ peptides; intravenous, any dose or time point): no significant changes; Brain Aβ1-37 maximal increase (brain Aβ peptides; [15]): ca. 6 fold; Brain Aβ1-38 maximal increase (brain Aβ peptides; [15]): ca. 2 fold; Brain Aβ1-40 maximum reduction relative to vehicle-treated rats (brain Aβ peptides; [15]): about 75%; Brain Aβ1-42 maximum reduction relative to vehicle-treated rats (brain Aβ peptides; [15]): about 75%; Concentrations in blood plasma, dose proportionality [6]: dose-proportional; Brain penetration [7]: moderate brain penetration; Effect on APP C-terminal fragment accumulation in brain [8]: no effect; CSF Aβ1-37 maximal increase (CSF Aβ peptides [9]; 30 mg/kg oral): 5 fold; CSF Aβ1-40 maximum reduction (CSF Aβ peptides [9]; [16]): ca. 65%; CSF Aβ1-42 maximum reduction (CSF Aβ peptides [9]; [16]): ca. 65%; Effect on the sum of the four CSF Aβ peptides (CSF Aβ peptides [9]; oral 2, 5 or 30 mg/kg): little, if any, effect; CSF Aβ1-37 increase (CSF Aβ peptides [10]): ca. 12 fold; CSF Aβ1-40 change (CSF Aβ peptides [10]): decrease; CSF Aβ1-42, level relative to predose (CSF Aβ peptides [10]; after 24 hours): 50 % of predose levels; CSF Aβ1-38 increase (CSF Aβ peptides [10]; gradual increase): about 2 fold; CSF Aβ1-x transient increase (CSF Aβ peptides [10]; the same increase in the placebo group): approximately 40%; Plasma AUC at 50% inhibition (Aβ1-42 trough) (Aβ1-42): 11 μM⋅h; AUC at 14 days ([11]; female): 508 µM·h; AUC at 14 days ([11]; male): 892 µM·h; Histologic changes suggestive of Notch inhibition ([11]; rat, 10, 30 or 100 mg/kg daily oral for 14 days, any dose level): no histologic changes suggestive of Notch inhibition

**Q.** What does the source list for `Cc1ncn(-c2ccc3cc2OC/C=C\CNc2nc(nc4c2CC[C@H]4c2ccc(Cl)cc2F)N3)n1` [BMS-986133, (S,Z)-17-(4-chloro-2-fluorophenyl)-34-(3-methyl-1H-1,2,4-triazol-1-yl)-16,17-dihydro-15H-4-oxa-2,9-diaza-1(2,4)-cyclopenta[d]pyrimidina-3(1,3)-benzenacyclononaphan-6-ene]?
**A.** Effect on CSF Aβ1-x or the sum of the four Aβ peptides (CSF Aβ peptides [12]; intravenous 5 or 15 mg/kg): little, if any, effect; CSF Aβ1-40 maximum reduction (CSF Aβ peptides [12]; [17]): ca. 75%; CSF Aβ1-42 maximum reduction (CSF Aβ peptides [12]; [17]): ca. 75%; Concentrations in blood plasma, dose proportionality [13]: dose-proportional

**Q.** With `CC(C(=O)O)c1ccc(-c2ccccc2)c(F)c1` (stereo not drawn) [flurbiprofen] as the compound, how does the “Effect on Aβ1-42 levels in cerebrospinal fluid” value [14] read?
**A.** no effect
